{"source": "PubChem BioAssay AID449763", "about": "(Sanford-Burnham Center for Chemical Genomics, 2010)", "note": "Screen size: about 330,000 compounds; about 1,100 (0.33%) were called active. Many of the other results were omitted from the sample, so actives are more common in it than they were. A number with no mark means an inactive call.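 How the source made its calls: active means at 10 µM dose, activation of 40% or more, normalized to positive control; inactive means the rest.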"}
{"assay": "PERK-eIF2a-CHOP pathway stimulators – cell-based, CHO-CHOP luciferase reporter, luminescence, uHTS, primary screen (AID 449763);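 further: 100% = tunicamycin at 10 µg/mL and 0% = DMSO alone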", "details": "UPR activation, at 10 µM, stronger effect = higher value, percent of tunicamycin response over DMSO baseline", "procedure,_shortened": "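Assay system: CHO-CHOP cells, stable luciferase reporter of PERK-eIF2a-CHOP signalling / Buffer or medium: F12 plus 10% serum / Compound dosing: one dose, 10 µM in 0.5% DMSO / Times: 6 h compound treatment, 37 °C / Technique: luciferase luminescence / Read-out: % reporter activation, DMSO baseline versus tunicamycin full activation / Benchmarks: tunicamycin and DMSO controls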"}
{"compound": "O=C(COc1ccccc1O)NC1CCCC1", "activation": "3.04%"}
{"compound": "CC1(C(=O)N/N=C/c2cc3c(cc2Br)OCO3)CC1(Br)Br", "note": "(centres undefined)", "activation": "1.01%"}
{"compound": "COc1cc(NS(=O)(=O)c2ccc3ccccc3c2)c2ncccc2c1", "activation": "409% (active)"}
{"compound": "COC(=O)C1CCN(C(=O)COC(=O)c2cc(S(=O)(=O)N3CCOCC3)ccc2C)CC1", "activation": "0.025%"}
{"compound": "OCCNc1nc(Nc2ccc(Cl)c(Cl)c2)nc2ccccc12", "activation": "51.9% (active)"}
{"compound": "COc1ccccc1N=C(C)C1=C(O)COC1=O", "activation": "-0.0733%"}
{"compound": "Cc1onc(C(=O)NN)c1-c1csc(COc2ccccc2)n1", "activation": "-0.475%"}
{"compound": "Cc1ccc(OCc2nnc(SC3CCc4ccccc4C3=O)n2C)cc1", "note": "(centres undefined)", "activation": "0.0439%"}
{"compound": "CCCC(c1nnnn1C(C)(C)C)N1CCN(Cc2ccccc2)CC1", "note": "(centres undefined)", "activation": "-1.39%"}
{"compound": "CCC(O)CNc1nc(-n2nc(C)cc2C)nc2sc3c(c12)CC(C)(C)OC3", "note": "(centres undefined)", "activation": "-0.387%"}
{"compound": "CCCC(=O)Nc1ccc(C(=O)N/N=C/c2ccc[nH]2)cc1", "activation": "-0.0357%"}
{"compound": "O=C(NCc1ccco1)c1sc2cccc(F)c2c1Cl", "activation": "2.12%"}
{"compound": "O=C(Nc1ccc(N2CCN(C(=O)c3ccccc3)CC2)c(Cl)c1)c1cccnc1", "activation": "0.424%"}
{"compound": "CSc1ccc(/C=C/C(=O)NC23CC4CC(CC(C4)C2)C3)cc1", "activation": "6.51%"}
{"compound": "CCOCCCn1c(NN)nc2ccccc2c1=O", "activation": "1.17%"}
{"compound": "Cc1ccc(OCC(=O)Nc2ccc(NC(=O)c3cccs3)cc2)c(C)c1", "activation": "0.176%"}
{"compound": "Cc1cc(C(=O)CCl)c(C)n1CC1COc2ccccc2O1", "note": "(centres undefined)", "activation": "174% (active)"}
{"compound": "CCc1nnc(NC(=O)CSc2nnnn2-c2cccc(C(C)=O)c2)s1", "activation": "-1.47%"}
{"compound": "C=CS(=O)c1sc(Cl)c(N2CCOCC2)c1[N+](=O)[O-]", "note": "(centres undefined)", "activation": "97.2% (active)"}
{"compound": "COc1ccc(C2=NOC(Cn3nc(C(=O)NCc4ccc5c(c4)OCO5)cc3-c3ccccc3)C2)cc1", "note": "(centres undefined)", "activation": "0.69%"}
{"compound": "COC(=O)c1ccc(C(=O)OC)c(NC(=S)N2CCN(c3cc(Cl)ccc3C)CC2)c1", "activation": "1.94%"}
{"compound": "CN1CCC(=NNC(=O)c2ccc(N(Cc3ccc(Cl)cc3)S(C)(=O)=O)cc2)CC1", "activation": "0.73%"}
{"compound": "COc1ccc(C(C[N+](=O)[O-])n2nc(C)cc2C)cc1", "note": "(centres undefined)", "activation": "59.5% (active)"}
{"compound": "O=C(O)c1ccc(N/N=C/c2ccc3ncccc3c2)cc1", "activation": "-10.5%"}
{"compound": "CCc1nn(-c2cc(Oc3cccc4ccccc34)nc(-c3ccccc3)n2)c(N)c1C#N", "activation": "56.7% (active)"}
{"compound": "CCN(Cc1ccccc1)C(=O)CCS(=O)(=O)c1ccc2c(c1)oc(=O)n2C", "activation": "-2.75%"}
{"compound": "O=C(Nc1c2c(nn1-c1ccccc1)CS(=O)(=O)C2)C1CCCC1", "activation": "-0.808%"}
{"compound": "COc1ccc(CN2C(=O)CN=C2Nc2ccc(C)cc2C)cc1", "activation": "1.91%"}
{"compound": "Clc1ccc(CN2CCCCCC2)cc1Cl", "activation": "0.707%"}
{"compound": "CCCC(=O)N1c2ccc(-c3csc(N)n3)cc2CC1C", "note": "(centres undefined)", "activation": "4.75%"}
{"compound": "COc1ccc(C(=O)NC2CC(C)(C)NC(C)(C)C2)cc1OC", "activation": "0.193%"}
{"compound": "CCOC(=O)c1c(NC(=O)CCCN2CCOCC2)sc2c1CC(C)(C)OC2", "activation": "-2.37%"}
{"compound": "COc1ccc(NC(=O)C(CC(C)C)NC(=O)C2CCC(C)CC2)cc1", "note": "(centres undefined)", "activation": "0.903%"}
{"compound": "COc1cc(/C=C2/C(=O)ON=C2C)ccc1OCc1cccc(F)c1", "activation": "30.3%"}
{"compound": "COc1ccccc1N1CCN(CC(=O)NCCc2ccc(S(N)(=O)=O)cc2)CC1", "activation": "-1.28%"}
{"compound": "CCOC(=O)CCNC(=O)N1CCCC(C(=O)c2ccccc2SC)C1", "note": "(centres undefined)", "activation": "1.02%"}
{"compound": "N#Cc1ccc(Oc2ccc(C(F)(F)F)cc2NC(=O)c2ccc(F)cc2)cc1", "activation": "-0.147%"}
{"compound": "Cc1occc1C(=O)NC1CCCN(Cc2ccc(CC(C)C)cc2)C1", "note": "(centres undefined)", "activation": "1.93%"}
{"compound": "O=C1Nc2cc(Cl)c(Cl)cc2N(O)N1c1ccccc1Cl", "activation": "0.176%"}
{"compound": "COc1ccc(S(=O)(=O)N2CCOCC2)cc1NC(=O)CSc1ncnc2ccccc12", "activation": "-1.54%"}
{"compound": "O=C(CSc1cccc2cccnc12)N/N=C/c1cccnc1", "activation": "227% (active)"}
{"compound": "Cn1c(SCc2ccc(F)cc2)nnc1-c1ccncc1", "activation": "1.85%"}
{"compound": "COc1ccc(OC)c(Nc2nc(-c3ccc(O)c(O)c3)cs2)c1", "activation": "74.3% (active)"}
{"compound": "Cc1ccc(Cc2cnc(NC(=O)/C(C#N)=C/c3ccc(-c4cccc([N+](=O)[O-])c4)o3)s2)cc1", "activation": "73.3% (active)"}
{"compound": "O=C(CN1C(=O)c2cccnc2Oc2ccc(Cl)cc21)Nc1ccc(F)cc1", "activation": "1.1%"}
{"compound": "C=Cn1c(C(=O)O)ccc1-c1ccc(OC)cc1", "activation": "-1.21%"}
{"compound": "CCOc1ccc(Br)cc1CSC(=N)N", "activation": "0.704%"}
{"compound": "O=C1CC(c2ccccc2)CC(O)=C1C=NCCN1CCOCC1", "note": "(centres undefined)", "activation": "-2.31%"}
{"compound": "O=C(N/N=C\\c1cc2c(cc1Cl)OCO2)c1ccc(Br)s1", "activation": "51.5% (active)"}
{"compound": "Cc1c(CN2CCC(n3nccc3NC(=O)CCc3ccccc3)CC2)cnn1C", "activation": "1.65%"}
{"compound": "COc1ccc(CNc2ncnc3ccccc23)cc1", "activation": "5.16%"}
{"compound": "CNc1nc(Nc2ccc(C)c(Cl)c2)nc(N)c1[N+](=O)[O-]", "activation": "5.39%"}
{"compound": "O=C(CSc1nc2ccccc2c(=O)n1CCCO)NC1CC1", "activation": "1.02%"}
{"compound": "CC(=O)Nc1ccc(NC(=O)C(C)OC(=O)c2ccccc2C(=O)c2ccc(Cl)c([N+](=O)[O-])c2)cc1", "note": "(centres undefined)", "activation": "12.1%"}
{"compound": "CCOC(=O)c1c(NC(=O)CCl)sc(C(=O)N(CC)CC)c1C", "activation": "48.1% (active)"}
{"compound": "COc1cc(/C=C2/C(=O)ON=C2C)ccc1OCc1ccccc1F", "activation": "66.3% (active)"}
{"compound": "C[C@@H]1C[C@@H]2O[C@H]2/C=C\\C=C\\C(=O)Cc2c(Cl)c(O)cc(O)c2C(=O)O1", "activation": "145% (active)"}
{"compound": "Cc1c(NC(=O)CSc2nnc(-c3cccnc3)n2N)c(=O)n(-c2ccccc2)n1C", "activation": "0.658%"}
{"compound": "Cc1cc2nc3n(c2cc1C)CC1CC(C(=O)NCCC(C)C)N(C)C31", "note": "(centres undefined)", "activation": "-0.707%"}
{"compound": "CCOc1ccc(N2C(=O)CC(N(O)c3ccccc3)C2=O)cc1", "note": "(centres undefined)", "activation": "185% (active)"}
{"compound": "CCOCCc1nn2c(=O)cc(CSCC(=O)Nc3cccc(C)c3C)nc2s1", "activation": "-1.45%"}
{"compound": "CC(=O)Nc1ccc(S(=O)(=O)N2CCC(NC(=O)c3ccccc3)CC2)cc1", "activation": "1.32%"}
{"compound": "COc1ccc(N=C2SC(C(=O)Nc3ccc(F)cc3)CC(=O)N2C)cc1", "note": "(centres undefined)", "activation": "-0.141%"}
{"compound": "COc1ccc(Cl)cc1S(=O)(=O)N1CCN(CC(=O)C(C)(C)C)CC1", "activation": "-1.27%"}
{"compound": "CC(=O)c1ccc(Oc2cc(C)nc(-n3nc(C)cc3C)n2)cc1", "activation": "-1.17%"}
{"compound": "O=C(c1c(F)cccc1F)N1CCN(S(=O)(=O)c2ccc3c(c2)OCCO3)CC1", "activation": "2.02%"}
{"compound": "CCCCOc1ccc(C(=O)N/C(=C/C=C/c2ccccc2)C(=O)N2CCOCC2)cc1", "activation": "5.27%"}
{"compound": "COC(=O)c1sccc1NN1C(=O)c2ccccc2C1=O", "activation": "-0.357%"}
{"compound": "COc1cc(C(=O)N/C(=C\\c2cn(C)c3ccccc23)C(=O)N2CCOCC2)cc(OC)c1OC", "activation": "-0.204%"}
{"compound": "O=C(/C(=C/c1cccc(Cl)c1)c1nc2ccccc2[nH]1)c1ccccc1", "activation": "349% (active)"}
{"compound": "O=C(Cc1ccccc1)NC(=S)Nc1ccc(N2CCCCC2)cc1", "activation": "0.603%"}
{"compound": "Cc1ccc(Nc2nc(N)nc(CN3CCN(Cc4ccccc4)CC3)n2)cc1Cl", "activation": "0.453%"}
{"compound": "CN(C)CCCn1c(SCc2ccc(Cl)cc2)nnc1-c1ccncc1", "activation": "139% (active)"}
{"compound": "Oc1ccc(/C=N/Nc2ccc(C(F)(F)F)cn2)cc1O", "activation": "67.4% (active)"}
{"compound": "CCCCOc1ccc(N(CC(=O)NCC2CCCO2)C(=O)CCC(=O)Nc2cc(C)ccn2)cc1", "note": "(centres undefined)", "activation": "-1.23%"}
{"compound": "COc1cccc(-n2c(SCC(=O)NC3CCCCC3)nc3n[nH]c(C)c3c2=N)c1", "activation": "-0.882%"}
{"compound": "COc1ccc(Nc2cc(C)nc(-n3nc(C)cc3C)n2)cc1", "activation": "62.8% (active)"}
{"compound": "Cc1cccc(C)c1NC(=O)C(Cl)C(=O)c1ccccc1", "note": "(centres undefined)", "activation": "52.9% (active)"}
{"compound": "CCN(CC)C(=O)Cn1cc(S(=O)(=O)CC(=O)NCc2ccc3c(c2)OCO3)c2ccccc21", "activation": "-0.829%"}
{"compound": "O=C(O)C1C2C=CC(C2)C1C(=O)NCc1ccccc1", "note": "(centres undefined)", "activation": "-1.58%"}
{"compound": "COc1ccc(OC)c(-c2csc(NC(=O)C3=NNC(=O)CC3)n2)c1", "activation": "-1.74%"}
{"compound": "O=C(Nc1ccc(S(=O)(=O)N2CCOCC2)cc1)c1ccc2ncsc2c1", "activation": "2.81%"}
{"compound": "COc1cc(CC(=O)N/N=C/c2ccccc2)c([N+](=O)[O-])cc1OC", "activation": "0.0789%"}
{"compound": "Cc1ccc(NC(=O)C(=O)NCc2ccc(/C=N/NC(=O)c3c(C)nc4cc(C)ccn34)o2)cc1", "activation": "4.97%"}
{"compound": "Cc1cccc(NC(=O)c2nc(S(=O)(=O)Cc3ccccc3)ncc2Cl)c1", "activation": "-9.27%"}
{"compound": "COc1ccc(CCNC(=O)CCc2ccccc2O)cc1OC", "activation": "-0.118%"}
{"compound": "COc1cnc(-c2ccccn2)nc1Oc1ccc(C(C)(C)C)cc1", "activation": "3.2%"}
{"compound": "Cc1cccc(CS(=O)(=O)c2ncc(Cl)c(C(=O)Nc3ccc(F)cc3)n2)c1", "activation": "278% (active)"}
{"compound": "O=C(c1cccs1)N1CCCC(c2nc(-c3ccc(F)cc3)no2)C1", "note": "(centres undefined)", "activation": "1.93%"}
{"compound": "O=[N+]([O-])c1ccc(C=Nc2ccc(Cl)cc2Cl)s1", "activation": "112% (active)"}
{"compound": "Cc1cccc(OCc2nnc(SCc3nc4cc(C(F)(F)F)ccc4c(=O)[nH]3)o2)c1", "activation": "1.49%"}
{"compound": "CSc1ncc(Sc2ccccc2)c(C(=O)O)n1", "activation": "-0.159%"}
{"compound": "CCCCCC(=O)NC(=S)NNC(=O)c1ccc([N+](=O)[O-])cc1", "activation": "-1.39%"}
{"compound": "COc1ccccc1N=Cc1c(O)c2ccccc2oc1=O", "activation": "130% (active)"}
